RGS4 act: RGS4 potentiators or activators, primary screen, cell-based, HEK293 M3R inducible RGS4, calcium flux. carbachol calcium flux Fluo4; active compounds read low. B-score at 10 µM. 310,000 tested, 0.92% active. AID 463111, 2010;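 active means B-score of the integrated calcium signal more than 4 SD below the library mean, with starting fluorescence not abnormally high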;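 further: negative B-score means reduced calcium response which marks RGS4 activation or potentiation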
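test system = M3R-expressing HEK293 line, RGS4 induced by doxycycline | probe or stimulus = carbachol at ECmax as muscarinic agonist stimulus | timing = dye loading 30 min 37 °C, buffer rest 30 min RT | signal = calcium dye Fluo4 fluorescence | evaluation = B score from integrated fluorescence ratio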
MrgX1 antag: antagonists of human MrgX1 receptor, primary screen, HEK293 cells, Fluo-4 calcium flux. Mas-related G-protein coupled receptor member X1 (Homo sapiens), Q96LB2. BAM8-22 antagonism; active compounds read low. B-score at 10 µM. 310,000 tested, 1.3% active;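 active means calcium-response B-score plate-corrected more than 3 library SD below zero, starting fluorescence within 5 deviations, no agonist response on first addition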;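 further: peak minus trough fluorescence over baseline after final BAM8-22 challenge near maximal dose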
Target sequence (Q96LB2 whole entry, looked up): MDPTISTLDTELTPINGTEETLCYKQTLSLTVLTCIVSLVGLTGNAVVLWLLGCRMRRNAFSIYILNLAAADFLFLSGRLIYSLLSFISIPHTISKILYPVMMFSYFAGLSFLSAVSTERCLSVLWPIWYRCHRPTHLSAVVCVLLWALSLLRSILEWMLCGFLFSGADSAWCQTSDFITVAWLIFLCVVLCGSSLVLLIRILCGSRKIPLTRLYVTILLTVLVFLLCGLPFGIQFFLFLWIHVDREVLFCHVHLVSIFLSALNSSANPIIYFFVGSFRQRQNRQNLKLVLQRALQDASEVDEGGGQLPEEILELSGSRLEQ
MrgX1 allo act: positive allosteric modulators of MrgX1, primary screen, HEK293 cells, Fluo-4 calcium flux | FDSS; active compounds read high | AID 588675, 2011 | B-score at 10 µM | 310,000 tested, 0.63% active | Mas-related G-protein coupled receptor member X1 (Homo sapiens), Q96LB2;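 active means plate-corrected calcium response at least 3 library SD above typical, normal starting fluorescence, not activating the receptor alone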;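 further: compound read alongside a low EC10 to EC30 dose of BAM8-22 agonist; peak minus trough fluorescence over baseline measured at the second addition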
RGS4 block: RGS4 inhibitors, primary screen, cell-based, HEK293 M3R inducible RGS4, calcium flux. AID 463165, 2010. Regulator of G-protein signaling 4 (Homo sapiens), P49798. 310,000 tested, 0.45% active. Fluo-4 calcium flux; active compounds read high; triggered by carbachol at its EC20. B-score at 10 µM;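 active means B-score, a plate-corrected calcium signal, over three deviations above library mean, with baseline fluorescence within five deviations of library mean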;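 further: RGS4 expression induced by doxycycline in cells with stable M3 receptor; B-score is computed from the integrated fluorescence ratio over baseline after carbachol; higher B-score means a larger calcium signal and so more RGS4 inhibition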
Target sequence (P49798 whole entry, looked up): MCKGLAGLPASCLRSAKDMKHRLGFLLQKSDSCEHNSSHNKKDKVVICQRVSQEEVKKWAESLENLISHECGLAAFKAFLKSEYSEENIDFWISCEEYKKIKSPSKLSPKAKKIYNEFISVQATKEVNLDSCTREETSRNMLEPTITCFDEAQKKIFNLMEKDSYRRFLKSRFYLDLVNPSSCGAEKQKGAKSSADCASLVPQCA
MrgX1 ag: agonists of human MrgX1 receptor, primary screen, HEK293 cells, Fluo-4 calcium flux; Mas-related G-protein coupled receptor member X1 (Homo sapiens), Q96LB2; Fluo-4 calcium fluorescence, agonist mode; active compounds read high; B-score at 10 µM; 310,000 tested, 0.44% active; AID 588627, 2011;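 active means calcium response B-score plate-corrected fluorescence ratio at least 3 library SD, with starting fluorescence B-score inside 5 SD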
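System: HEK293 cells stably expressing human MrgX1 receptor; Dosing: test compound in the initial addition of three; Schedule: overnight plating, then 30 min 37 °C plus 30 min room-temperature dye loading; Detection: kinetic calcium dye fluorescence, Fluo-4 NW; Controls: per-plate positive and negative controls for Z′ factor.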
* marks the source's active call; other numbers are inactive results; i = inactive; . = no result given. Hits are enriched below; roughly 3.5% of the tested compounds scored in any of these assays.

SMILES	RGS4 act	MrgX1 antag	MrgX1 allo act	RGS4 block	MrgX1 ag
C#CCN1C(=O)S/C(=C\c2ccc(-c3ccc(C(=O)O)cc3C)o2)C1=O	i	i	8.1*	i	i
Cc1cccn2cc(-c3c[nH]c4ccccc34)nc12	i	i	i	i	i
COC(=O)c1cc(OC)c(OC)cc1NC(=S)N1CCN(C/C=C/c2ccccc2)CC1	i	i	i	i	i
O=C(COC(=O)c1ccccc1NCCO)Nc1cccc(S(=O)(=O)NC2=NCCCCC2)c1	i	i	i	i	i
CCc1nnc(NC(=O)c2cc(C)nc3ccccc23)s1	i	i	i	i	i
O=C(Nc1ccc(Cl)cc1)Nc1ccc2c(c1)N1CCN=C1S2	i	-5.2*	i	i	i
O=C(Nc1nc2ccccc2s1)C1CCN(S(=O)(=O)c2cc([N+](=O)[O-])ccc2Cl)CC1	i	-5.3*	i	i	i
NNC(=O)Nc1cccc(C(F)(F)F)c1	i	i	12*	i	i
CCOc1cccc(CN2CCCC(C(=O)Nc3cccc(-n4cccn4)c3)C2)c1 (stereo not drawn)	i	i	i	i	i
COc1ccc(OC)c(/C=C2\Oc3cc(OCC(=O)N4CCC(C(=O)O)CC4)ccc3C2=O)c1	i	i	i	i	55*
N#C/C(=C\c1cccs1)C(=O)Nc1ccccn1	i	-4.9*	i	i	i
Cc1ccc(SCc2[nH]nc3c2C2(CCSCC2)C(C#N)=C(N)O3)cc1	i	i	i	i	i
CCN(CC)Cc1c(O)ccc2c(=O)c(-c3ccc(Cl)cc3)coc12	i	i	i	i	i
Cn1c(=O)c([N+](=O)[O-])c(-n2cnc3ccccc32)c2ccccc21	i	i	i	i	27*
CCOCc1cc(CN2CCC(CCC(=O)NC3CC3)CC2)ccc1OC	i	i	i	i	i
Oc1ccc(/C=N/n2c(COc3ccccc3)n[nH]c2=S)c(O)c1	i	i	i	i	i
Cc1ccc(S(=O)(=O)c2cc3c(=O)n4ccccc4nc3n(CCc3ccccc3)c2=N)cc1	-7.2*	i	i	i	i
CCN(C(=O)COC(=O)c1cc(-c2ccccc2)nc2ccc(Br)cc12)C1CCS(=O)(=O)C1 (stereo not drawn)	i	i	i	i	i
Cc1cccc2sc(N(CCCN(C)C)C(=O)c3ccc(Cl)s3)nc12	-8.3*	i	i	i	i
O=C(OC1CCCCC1)c1ccc(NC(=O)C2CCCCC2)cc1	-7*	i	i	i	i
Cc1cc2[nH]c3c(c[n+](C)c4ccccc34)c2cc1C	-7.1*	i	i	i	i
CCCNC(=O)C1(S(=O)(=O)c2ccccc2)CC=CC1	i	i	i	i	i
Cc1ccc(OCc2cc(C(=O)NC3CCc4ccccc43)no2)cn1 (stereo not drawn)	i	-4.7*	i	i	i
C=CCNc1ncnc2c1[nH]c1ccccc12	i	i	i	i	i
CCCCCC(O)(CCN1CCCCC1)c1ccc(OCC)cc1 (stereo not drawn)	-8.8*	i	i	i	i
SMILES	RGS4 act	MrgX1 antag	MrgX1 allo act	RGS4 block	MrgX1 ag
COC(=O)[C@@]1(Cc2ccc(F)cc2)[C@H]2c3cc(C(=O)N(C)C)n(CCc4ccc(OC)c(Br)c4)c3C[C@H]2CN1C(=O)c1ccccc1	-7.2*	i	i	i	i
Cn1cc(C=C2C(=O)OC3(CCCCC3)OC2=O)c2ccccc21	i	i	i	i	i
CC(C)Cn1cnc2c(c(-c3ccccc3)c(-c3ccccc3)n2Cc2ccco2)c1=N	-11*	i	i	i	i
Cc1cnc(C(=O)OCC(=O)c2ccc[nH]2)cn1	i	i	i	i	i
CN1CCN(c2ccccc2NC(=O)c2ccc(-c3cccc(Cl)c3)o2)CC1	-8.5*	i	i	i	i
CCOC(=O)C1=C(C)N=c2s/c(=C\c3ccc(O)c([N+](=O)[O-])c3)c(=O)n2C1c1ccccc1OC (stereo not drawn)	i	-4.6*	i	i	i
O=[N+]([O-])c1cccnc1Oc1ccc(F)cc1	i	i	i	i	i
CCOC(=O)C1=NN(C(=O)c2ccc(OC)cc2)C(O)(c2ccc(Cl)cc2)C1 (stereo not drawn)	i	i	i	i	48*
CC(=O)NCC(=O)N(c1c(C)n(C)n(-c2ccccc2)c1=O)C1(C(=O)NC2CCCC2)CCCCC1	i	i	15*	i	i
CCC1=C(OC(=O)N(CC)CC)N2C(=O)OC(=NCC3CC3)[C@]2(Cc2ccccc2)[C@H]2C1=CC[C@H]1C(=O)NC(=O)[C@H]12	i	-8.1*	i	i	i
CSc1cccc(NC(=O)c2ccc(CN3CCc4ccccc4C3)cc2)c1	i	-8.2*	i	i	i
Cc1ccc(-n2cccc2/C=C2/C(=N)N3C(=NC2=O)SN=C3S(C)(=O)=O)cc1Cl	.	i	i	.	i
CC(=O)c1sc(NC(=O)c2ccc(Cn3cc(Br)cn3)o2)nc1C	i	i	6.5*	i	i
Cc1cc(S(=O)(=O)N2c3ccc(F)cc3CCC2C)ccc1-n1cnnn1 (stereo not drawn)	i	i	i	i	i
CN1CCN(C2=Cc3ccccc3Sc3cc(F)c(Cl)cc32)CC1	-10*	i	i	i	i
CC(=O)N1CCCN(Cc2cn(-c3ccc(C)cc3)nc2-c2ccc(F)cc2)CC1	i	i	i	i	i
COc1ccc(C(CNC(=O)c2ccc(-c3cccc(C(F)(F)F)c3)o2)N2CCOCC2)cc1 (stereo not drawn)	i	i	i	i	i
CC(=O)NNC(=S)NC(=O)C(c1ccccc1)c1ccccc1	i	i	i	i	35*
O=C1NC(=S)N/C1=C/c1cc([N+](=O)[O-])ccc1O	i	i	12*	i	i
Cc1cccc(C(=O)OC(C)C(=O)Nc2ccc(S(=O)(=O)N3CCCC3)cc2)c1O (stereo not drawn)	-7.3*	i	i	i	i
Cc1ccc(C(=O)C[n+]2cc(Br)cc(Br)c2)cc1	i	i	15*	i	i
CC(=O)Nc1nnc(CCN2CCCCC2)s1	i	i	i	i	i
CN(C(=O)c1ccc(OC2CCN(CCc3ccccc3)CC2)cc1)C1CCOCC1	i	i	i	i	i
